Measurements: PMC9394215 (Journal for Immunotherapy of Cancer, 2022)
Where two headings read alike, the source gives them in different places.

Experiments:
human PBMCs [1] = experiment: HPLC assay of AMPase activity; format: cell-based; settings: 1-100 µM ceritinib; 1 µM eAMP
Procedure, shortened: (§1)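 PBMCs were isolated from buffy coats by density gradient. Cells (2×10^5) were pretreated with test compound (1, 10, 50, 100 µM) for 15 min at 37°C, then given 1 µM eATP (ATPase) or eAMP (AMPase) for 30 min at 37°C. Cells were removed and supernatants 10 kDa-filtered. Etheno-nucleotides were quantified by reversed-phase C8 HPLC (phosphate pH 6.0/methanol gradient; fluorescence 230/410 nm) against standards; singlets, n=2–3.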

human PBMCs [2] = experiment: HPLC assay of ATPase activity; format: cell-based; settings: ceritinib 50 µM and higher; 1 µM eATP
Procedure, shortened: as §1

NPP3 = molecular target: T1, NPP3 (Homo sapiens, UniProt O14638); experiment: NPP3 assay; format: biochemical
T1 sequence (O14638 31-875 limits assumed): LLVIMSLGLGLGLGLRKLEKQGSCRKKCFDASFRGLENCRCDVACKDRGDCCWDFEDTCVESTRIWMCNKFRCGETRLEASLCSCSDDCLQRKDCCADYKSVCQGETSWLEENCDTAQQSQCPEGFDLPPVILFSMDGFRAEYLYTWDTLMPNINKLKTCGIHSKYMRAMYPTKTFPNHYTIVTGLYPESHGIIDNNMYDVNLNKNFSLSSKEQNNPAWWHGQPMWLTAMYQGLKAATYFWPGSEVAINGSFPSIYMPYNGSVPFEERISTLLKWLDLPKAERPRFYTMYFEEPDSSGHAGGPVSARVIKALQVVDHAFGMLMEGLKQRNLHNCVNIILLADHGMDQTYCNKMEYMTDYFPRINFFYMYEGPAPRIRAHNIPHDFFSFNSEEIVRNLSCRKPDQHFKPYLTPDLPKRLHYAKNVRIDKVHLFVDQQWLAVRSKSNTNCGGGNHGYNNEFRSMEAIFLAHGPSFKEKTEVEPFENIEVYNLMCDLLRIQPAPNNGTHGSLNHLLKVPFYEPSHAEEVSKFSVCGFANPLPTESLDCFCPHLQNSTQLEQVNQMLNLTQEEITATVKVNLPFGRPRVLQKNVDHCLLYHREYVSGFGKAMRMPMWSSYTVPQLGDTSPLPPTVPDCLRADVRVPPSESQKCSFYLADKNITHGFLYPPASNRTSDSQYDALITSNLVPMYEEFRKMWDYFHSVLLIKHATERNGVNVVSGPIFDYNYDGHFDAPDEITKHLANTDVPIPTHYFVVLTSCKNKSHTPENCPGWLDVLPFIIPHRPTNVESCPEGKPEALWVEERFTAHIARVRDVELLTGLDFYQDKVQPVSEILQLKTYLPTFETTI
Procedure, shortened: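 Purified soluble NPP3 (95 ng, Sf9-expressed) was incubated with 50 µM (final) test compound, 2% DMSO and 400 µM p-nitrophenyl thymidine 5'-monophosphate. Reactions were stopped with 1 M NaOH, and p-nitrophenolate was read at 400 nm.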

[3] = cited from earlier work
[4] = cited from earlier work; remark: listed apart in the source
[5] = cited from earlier work; remark: listed apart in the source
[6] = tested on: melanoma (Ma-Mel-65) cell membrane preparations; experiment: Malachite green assay, ATP hydrolysis by melanoma cell membrane preparations; format: biochemical, human; settings: increasing concentrations of ceritinib, 50 µM ATP
Procedure, shortened: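 Crude membranes came from ~90% confluent MDA-MB-231 or Ma-Mel-65 cells. Cells were homogenised in Tris/EDTA/saccharose/PMSF buffer, pH 7.4, and centrifuged at 1000 g, then 48,000 g for 1 h at 4°C. Pellets were washed and stored at −80°C in 50 mM Tris-HCl, pH 7.4. ATP hydrolysis (50 µM ATP, HEPES/Ca/Mg pH 7.4) was run with increasing test compound concentrations for 15 min at 37°C. Phosphate was read by malachite green (600 nm); triplicates, n=3.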

NPP5 = molecular target: T2, NPP5 (Homo sapiens, UniProt Q9UJA9); experiment: NPP5 assay; format: biochemical
T2 sequence (Q9UJA9 25-431 limits assumed): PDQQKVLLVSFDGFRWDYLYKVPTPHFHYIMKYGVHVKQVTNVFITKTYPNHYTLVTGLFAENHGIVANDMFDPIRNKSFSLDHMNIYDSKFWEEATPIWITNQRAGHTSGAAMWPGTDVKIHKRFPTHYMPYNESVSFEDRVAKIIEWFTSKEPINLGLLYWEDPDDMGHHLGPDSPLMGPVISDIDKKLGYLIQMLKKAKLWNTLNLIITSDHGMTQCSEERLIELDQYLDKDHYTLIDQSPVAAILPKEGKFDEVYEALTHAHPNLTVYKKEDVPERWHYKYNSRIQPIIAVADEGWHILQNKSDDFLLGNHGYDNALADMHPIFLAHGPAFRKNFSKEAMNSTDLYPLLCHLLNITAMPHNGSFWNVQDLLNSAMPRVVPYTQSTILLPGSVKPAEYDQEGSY
Procedure, shortened: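 Either CD38 (5 ng) or NPP5 (250 ng) was mixed with 50 µM test compound and 100 µM NAD+ as substrate. For CD38 the reaction buffer was 10 mM HEPES, pH 7.4.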

[7] = ref 61 62; cited from earlier work
TNBC (MDA-MB-231) cells = experiment: Extracellular eATP hydrolysis on live TNBC cells; format: cell-based, human; settings: 1, 10, 100 µM, significant at 10 µM, 20 µM eATP
[8] = read-out: % inhibition at 50 µM

IC50 (NPP3): > 50 µM
inhibition at 50 µM (NPP3; [8]): 1%
IC50 (NPP5): > 50 µM
inhibition at 50 µM (NPP5; [8]): 1%
Compound: Cc1cc(Nc2ncc(Cl)c(Nc3ccccc3S(=O)(=O)C(C)C)n2)c(OC(C)C)cc1C1CCNCC1 [ceritinib, Ceritinib]
effect on hydrolysis of eAMP by PBMCs (human PBMCs [1]): only a minor effect
formation of eAMP from eATP by PBMCs (human PBMCs [2]): completely blocked
average concentration in tumor tissue ([3]; brain tumor patients, after the 10th applied dose, steady state): 36 µM
range of concentration in tumor tissue ([3]; brain tumor patients, after the 10th applied dose): 2 to 139 µM
average concentration in tumor tissue ([3]; brain tumors, steady-state conditions): 36 nmol/g
concentration in tumor tissues in some patients [3]: above 100 µM
pharmacokinetics in mice versus humans [4]: comparable pharmacokinetics
metabolic stability [5]: metabolically highly stable
ATPase activity of cancer cell membranes [6]: decreased significantly
brain permeation [7]: some brain permeation
inhibition of hydrolysis of eATP added to live cells (TNBC (MDA-MB-231) cells): concentration-dependent inhibition
